In ChEMBL document CHEMBL4706495, “A novel class of small molecule inhibitors with radioprotective properties” (Eur J Med Chem, 2020):

Tests used:
SAOS-2 [1] = assay: Cytotoxicity against human SAOS-2 cells assessed as cell viability at 10 uM measured after 48 hrs by WST-1 assay relative to control; type: functional; conditions: read-out: Activity
Procedure, shortened: (§1)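 Ten-line human panel (9 cancer, 1 non-cancerous). Cells were seeded at a pre-established optimal density (500–30 × 10³ per well) and settled overnight. Compounds came from 10 mM DMSO stocks and were tested at two concentrations. WST-1 readout followed the manufacturer's protocol at the end of cultivation. Viability is expressed as % of untreated control cells, mean of three independent experiments.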

SAOS-2 [2] = assay: Cytotoxicity against human SAOS-2 cells assessed as cell viability at 100 uM measured after 48 hrs by WST-1 assay relative to control; type: functional; conditions: read-out: Activity; procedure, shortened: as §1
HT-29 [3] = assay: Cytotoxicity against human HT-29 cells assessed as cell viability at 10 uM measured after 48 hrs by WST-1 assay relative to control; type: functional; conditions: read-out: Activity; procedure, shortened: as §1
HT-29 [4] = assay: Cytotoxicity against human HT-29 cells assessed as cell viability at 100 uM measured after 48 hrs by WST-1 assay relative to control; type: functional; conditions: read-out: Activity; procedure, shortened: as §1
A2780 [5] = assay: Cytotoxicity against human A2780 cells assessed as cell viability at 10 uM measured after 48 hrs by WST-1 assay relative to control; type: functional; conditions: read-out: Activity; procedure, shortened: as §1
PANC-1 [6] = assay: Cytotoxicity against human PANC-1 cells assessed as cell viability at 100 uM measured after 48 hrs by WST-1 assay relative to control; type: functional; conditions: read-out: Activity; procedure, shortened: as §1
PANC-1 [7] = assay: Cytotoxicity against human PANC-1 cells assessed as cell viability at 10 uM measured after 48 hrs by WST-1 assay relative to control; type: functional; conditions: read-out: Activity; procedure, shortened: as §1
MCF7 [8] = assay: Cytotoxicity against human MCF7 cells assessed as cell viability at 10 uM measured after 48 hrs by WST-1 assay relative to control; type: functional; conditions: read-out: Activity; procedure, shortened: as §1
MOLT-4 [9] = assay: Radioprotective activity against gamma irradiation-induced apoptosis in human MOLT-4 cells assessed as viable cells at 100 uM pretreated with compound for 1 hr followed by gamma irradiation and measured after 24 hrs by annexinV/propidium iodide staining based flow cytometry (reference value: 40 %); type: functional; conditions: MOLT-4, light or radiation study, time 25 hrs, read-out: Activity
A549 [10] = assay: Cytotoxicity against human A549 cells assessed as cell viability at 100 uM measured after 48 hrs by WST-1 assay relative to control; type: functional; conditions: read-out: Activity; procedure, shortened: as §1
A549 [11] = assay: Cytotoxicity against human A549 cells assessed as maximum tolerated concentration incubated for 24 hrs by MTT assay; type: functional
Procedure, shortened: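 A-549 cells in DMEM with 10% FBS and 1% penicillin-streptomycin, left to attach overnight. Compounds made up in PBS, serially diluted in DMEM, incubated 24 h, then viability read by MTT reduction against untreated controls on each plate. MTC taken as the highest concentration showing no significant difference from non-treated control (t-test).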

MCF7 [12] = assay: Cytotoxicity against human MCF7 cells assessed as cell viability at 100 uM measured after 48 hrs by WST-1 assay relative to control; type: functional; conditions: read-out: Activity; procedure, shortened: as §1
A2780 [13] = assay: Cytotoxicity against human A2780 cells assessed as cell viability at 100 uM measured after 48 hrs by WST-1 assay relative to control; type: functional; conditions: read-out: Activity; procedure, shortened: as §1
A549 [14] = assay: Cytotoxicity against human A549 cells assessed as cell viability at 10 uM measured after 48 hrs by WST-1 assay relative to control; type: functional; conditions: read-out: Activity; procedure, shortened: as §1
HeLa [15] = assay: Cytotoxicity against human HeLa cells assessed as cell viability at 100 uM measured after 48 hrs by WST-1 assay relative to control; type: functional; conditions: read-out: Activity; procedure, shortened: as §1
[16] = Cytotoxicity against human MRC5 cells assessed as cell viability at 10 uM measured after 48 hrs by WST-1 assay relative to control; type: cell-based; conditions: read-out: Activity; procedure, shortened: as §1
HeLa [17] = assay: Cytotoxicity against human HeLa cells assessed as cell viability at 10 uM measured after 48 hrs by WST-1 assay relative to control; type: functional; conditions: read-out: Activity; procedure, shortened: as §1
[18] = Cytotoxicity against human MRC5 cells assessed as cell viability at 100 uM measured after 48 hrs by WST-1 assay relative to control; type: cell-based; conditions: read-out: Activity; procedure, shortened: as §1
A549 [19] = assay: Cytotoxicity against human A549 cells assessed as reduction in cell viability incubated for 24 hrs by MTT assay; type: functional, cell-based; conditions: A549, 24 h
Procedure, shortened: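 A-549 cells in DMEM with 10% FBS and 1% penicillin-streptomycin were attached overnight. Compounds were prepared in PBS and serially diluted in DMEM, then incubated 24 h. Viability was read by colorimetric MTT reduction against an untreated control on each plate (100%). IC50 came from four-parameter nonlinear regression of the log concentration-response curve, mean ± SEM. MTC is the highest concentration not differing from control (t-test).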

MOLT-4 [20] = assay: Cytotoxicity against human MOLT-4 cells assessed as cell viability at 10 uM measured after 48 hrs by WST-1 assay relative to control; type: functional; conditions: read-out: Activity; procedure, shortened: as §1
Jurkat [21] = assay: Cytotoxicity against human Jurkat cells assessed as cell viability at 100 uM measured after 48 hrs by WST-1 assay relative to control; type: functional; conditions: read-out: Activity; procedure, shortened: as §1
Jurkat [22] = assay: Cytotoxicity against human Jurkat cells assessed as cell viability at 10 uM measured after 48 hrs by WST-1 assay relative to control; type: functional; conditions: read-out: Activity; procedure, shortened: as §1
MOLT-4 [23] = assay: Cytotoxicity against human MOLT-4 cells assessed as cell viability at 100 uM measured after 48 hrs by WST-1 assay relative to control; type: functional; conditions: read-out: Activity; procedure, shortened: as §1

## OCCN1CCN(CC(O)COc2ccccc2)CC1 (configuration not stated)
SAOS-2 [1]
  viability at 10 µM: 102%
SAOS-2 [2]
  viability at 100 µM: 96%
HT-29 [3]
  viability at 10 µM: 97%
HT-29 [4]
  viability at 100 µM: 97%
A2780 [5]
  viability at 10 µM: 96%
PANC-1 [6]
  viability at 100 µM: 108%
PANC-1 [7]
  viability at 10 µM: 90%
MCF7 [8]
  viability at 10 µM: 104%
MOLT-4 [9]
  viability at 100 µM: 57%
A549 [10]
  viability at 100 µM: 99%
A549 [11]
  MTD: 0.59 mM
MCF7 [12]
  viability at 100 µM: 98%
A2780 [13]
  viability at 100 µM: 96%
A549 [14]
  viability at 10 µM: 97%
HeLa [15]
  viability at 100 µM: 107%
[16]
  viability at 48 h, 10 µM: 101%
HeLa [17]
  viability at 10 µM: 95%
[18]
  viability at 48 h, 100 µM: 101%
A549 [19]
  IC50: 5780 µM
MOLT-4 [20]
  viability at 10 µM: 92%
Jurkat [21]
  viability at 100 µM: 91%
Jurkat [22]
  viability at 10 µM: 104%
MOLT-4 [23]
  viability at 100 µM: 96%

## Cc1ccc(OCC(O)CN2CCN(CCO)CC2)cc1 (configuration not stated)
SAOS-2 [1]
  viability at 10 µM: 102%
SAOS-2 [2]
  viability at 100 µM: 83%
HT-29 [3]
  viability at 10 µM: 98%
HT-29 [4]
  viability at 100 µM: 107%
A2780 [5]
  viability at 10 µM: 97%
PANC-1 [6]
  viability at 100 µM: 99%
PANC-1 [7]
  viability at 10 µM: 102%
MCF7 [8]
  viability at 10 µM: 107%
MOLT-4 [9]
  viability at 100 µM: 58%
A549 [10]
  viability at 100 µM: 110%
A549 [11]
  MTD: 0.29 mM
MCF7 [12]
  viability at 100 µM: 100%
A2780 [13]
  viability at 100 µM: 94%
A549 [14]
  viability at 10 µM: 106%
HeLa [15]
  viability at 100 µM: 101%
[16]
  viability at 48 h, 10 µM: 112%
HeLa [17]
  viability at 10 µM: 100%
[18]
  viability at 48 h, 100 µM: 100%
A549 [19]
  IC50: 2430 µM
MOLT-4 [20]
  viability at 10 µM: 103%
Jurkat [21]
  viability at 100 µM: 97%
Jurkat [22]
  viability at 10 µM: 101%
MOLT-4 [23]
  viability at 100 µM: 103%

## Cc1ccc(C(C)C)c(OCC(O)CN2CCN(CCO)CC2)c1 (configuration not stated)
SAOS-2 [1]
  viability at 10 µM: 93%
SAOS-2 [2]
  viability at 100 µM: 109%
HT-29 [3]
  viability at 10 µM: 93%
HT-29 [4]
  viability at 100 µM: 64%
A2780 [5]
  viability at 10 µM: 100%
PANC-1 [6]
  viability at 100 µM: 125%
PANC-1 [7]
  viability at 10 µM: 91%
MCF7 [8]
  viability at 10 µM: 100%
MOLT-4 [9]
  viability at 100 µM: 58%
A549 [10]
  viability at 100 µM: 114%
A549 [11]
  MTD: 0.16 mM
MCF7 [12]
  viability at 100 µM: 85%
A2780 [13]
  viability at 100 µM: 90%
A549 [14]
  viability at 10 µM: 90%
HeLa [15]
  viability at 100 µM: 132%
[16]
  viability at 48 h, 10 µM: 102%
HeLa [17]
  viability at 10 µM: 105%
[18]
  viability at 48 h, 100 µM: 90%
A549 [19]
  IC50: 360 µM
MOLT-4 [20]
  viability at 10 µM: 87%
Jurkat [21]
  viability at 100 µM: 98%
Jurkat [22]
  viability at 10 µM: 97%
MOLT-4 [23]
  viability at 100 µM: 90%

## OCCN1CCN(CC(O)COc2ccc3ccccc3c2)CC1 (configuration not stated)
SAOS-2 [1]
  viability at 10 µM: 98%
SAOS-2 [2]
  viability at 100 µM: 91%
HT-29 [3]
  viability at 10 µM: 92%
HT-29 [4]
  viability at 100 µM: 103%
A2780 [5]
  viability at 10 µM: 99%
PANC-1 [6]
  viability at 100 µM: 95%
PANC-1 [7]
  viability at 10 µM: 101%
MCF7 [8]
  viability at 10 µM: 93%
MOLT-4 [9]
  viability at 100 µM: 65%
A549 [10]
  viability at 100 µM: 102%
A549 [11]
  MTD: 0.02 mM
MCF7 [12]
  viability at 100 µM: 93%
A2780 [13]
  viability at 100 µM: 91%
A549 [14]
  viability at 10 µM: 102%
HeLa [15]
  viability at 100 µM: 116%
[16]
  viability at 48 h, 10 µM: 103%
HeLa [17]
  viability at 10 µM: 109%
[18]
  viability at 48 h, 100 µM: 98%
A549 [19]
  IC50: 310 µM
MOLT-4 [20]
  viability at 10 µM: 109%
Jurkat [21]
  viability at 100 µM: 96%
Jurkat [22]
  viability at 10 µM: 97%
MOLT-4 [23]
  viability at 100 µM: 100%
